Experimental data: ChEMBL document CHEMBL3407428, “Synthesis, in vitro and in vivo antitumor activity of scopoletin-cinnamic acid hybrids” (Eur J Med Chem, 2015)
Calls of active or inactive are those of the source. The calls are words filed in the database; no cut-off is given here.

Experiments:
MDA-MB-231 [1] = test: Cytotoxicity against human MDA-MB-231 cells assessed as growth inhibition at 10^-5 M after 72 hrs by MTT assay relative to control; format: functional; conditions: MDA-MB-231, 72 h, read-out: GI
HeLa = test: Cytotoxicity against human HeLa cells assessed as growth inhibition at 10^-5 M after 72 hrs by MTT assay relative to control; format: functional; conditions: read-out: GI
[2] = Cytotoxicity against human HCT116 cells assessed as growth inhibition at 10^-5 M after 72 hrs by MTT assay relative to control; format: functional; conditions: HCT-116, 72 h, read-out: GI
A549 [3] = test: Cytotoxicity against human A549 cells assessed as growth inhibition at 10^-5 M after 72 hrs by MTT assay relative to control; format: functional; conditions: A549, 72 h, read-out: GI
MCF7 = test: Cytotoxicity against human MCF7 cells assessed as growth inhibition at 10^-5 M after 72 hrs by MTT assay relative to control; format: functional; conditions: MCF7, 72 h, read-out: GI
A549 [4] = test: Cytotoxicity against human A549 cells assessed as growth inhibition after 72 hrs by MTT assay; format: functional, cell-based; conditions: A549, 72 h
Outline: (§1)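 MTT viability assay. Cells were seeded at 5000 per well, incubated overnight, then exposed to compound at a range of concentrations for 72 h. MTT was added from a 5 mg/mL stock for 4 h, and absorbance was read at 570 nm. IC50 (50% viability inhibition) was calculated by the logit method. Each concentration was run at least three times.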

MDA-MB-231 [5] = test: Cytotoxicity against human MDA-MB-231 cells assessed as growth inhibition after 72 hrs by MTT assay; format: functional, cell-based; conditions: MDA-MB-231, 72 h; outline: as §1
[6] = Cytotoxicity against human HCT116 cells assessed as growth inhibition after 72 hrs by MTT assay; format: functional, cell-based; conditions: HCT-116, 72 h; outline: as §1
A549 [7] = test: Induction of apoptosis in human A549 cells assessed as dead cells at 0.1 uM after 24 hrs by Annexin V and propidium iodide staining-based flow cytometric analysis (reference value: 1.4%); format: functional
A549 [8] = test: Cell cycle arrest in human A549 cells assessed as accumulation at S phase at 0.1 uM after 24 hrs by propidium iodide staining-based flow cytometric analysis relative to control; format: functional
Outline: (§2)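 A549 cells (3 × 10^5 per well) were seeded overnight, then treated at 0, 0.01, 0.1 or 1 µM for 24 h. Cells were harvested, washed in cold PBS and fixed in cold 70% ethanol for at least 24 h. They were then RNase A-treated and stained with propidium iodide (50 µg/mL) at room temperature. DNA content was analysed by FACSCalibur flow cytometry.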

A549 [9] = test: Cell cycle arrest in human A549 cells assessed as accumulation at G0/G1 phase at 0.01 to 1 uM after 24 hrs by propidium iodide staining-based flow cytometric analysis; format: functional; conditions: in the assay text read “S phase” for “G0/G1 phase”; outline: as §2
[10] = tested on: Lewis lung carcinoma cell line; test: Antitumor activity against mouse LLC cells allografted in C57BL/6 mouse assessed as tumor growth inhibition at 5 mg/kg, ip administered for 14 days measured on day 15 relative to control; format: functional; conditions: route intraperitoneal, read-out: TGI
Outline: (§3)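 Female C57BL/6 mice (18–22 g) given 3 × 10^6 Lewis lung cancer cells subcutaneously in the right flank; dosing began 7 to 21 days after inoculation. Mice were randomized into groups of 10. Treatment was intraperitoneal daily for 14 days at 2.5, 5 or 10 mg/kg, with a saline control group. Tumors were excised and weighed when the mice were killed after 14 days.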

A549 [11] = test: Induction of apoptosis in human A549 cells assessed as early apoptotic cells at 0.1 uM after 24 hrs by Annexin V and propidium iodide staining-based flow cytometric analysis (reference value: 8.2%); format: functional
[12] = tested on: Lewis lung carcinoma cell line; test: Antitumor activity against mouse LLC cells allografted in C57BL/6 mouse assessed as tumor growth inhibition at 2.5 mg/kg, ip administered for 14 days measured on day 15 relative to control; format: functional; conditions: route intraperitoneal, read-out: TGI; outline: as §3
A549 [13] = test: Induction of apoptosis in human A549 cells assessed as early apoptotic cells at 1 uM after 24 hrs by Annexin V and propidium iodide staining-based flow cytometric analysis (reference value: 8.2%); format: functional
[14] = tested on: Lewis lung carcinoma cell line; test: Antitumor activity against mouse LLC cells allografted in ip dosed C57BL/6 mouse assessed as tumor growth inhibition administered for 14 days measured on day 15; format: functional, organism-based; outline: as §3
A549 [15] = test: Induction of apoptosis in human A549 cells assessed as late apoptotic cells at 0.1 uM after 24 hrs by Annexin V and propidium iodide staining-based flow cytometric analysis (reference value: 7.4%); format: functional
[16] = tested on: Lewis lung carcinoma cell line; test: Antitumor activity against mouse LLC cells allografted in C57BL/6 mouse assessed as tumor growth inhibition at 10 mg/kg, ip administered for 14 days measured on day 15 relative to control; format: functional; conditions: route intraperitoneal, read-out: TGI; outline: as §3
A549 [17] = test: Induction of apoptosis in human A549 cells assessed as viable cells at 0.1 uM after 24 hrs by Annexin V and propidium iodide staining-based flow cytometric analysis (reference value: 83%); format: functional; conditions: A549, 24 h, read-out: Activity
A549 [18] = test: Cell cycle arrest in human A549 cells assessed as accumulation at G2/M phase at 0.01 to 1 uM after 24 hrs by propidium iodide staining-based flow cytometric analysis; format: functional; outline: as §2
A549 [19] = test: Cell cycle arrest in human A549 cells assessed as accumulation at S phase at 1 uM after 24 hrs by propidium iodide staining-based flow cytometric analysis relative to control; format: functional; outline: as §2
A549 [20] = test: Cell cycle arrest in human A549 cells assessed as accumulation at S phase at 0.01 uM after 24 hrs by propidium iodide staining-based flow cytometric analysis relative to control; format: functional; outline: as §2
Mus musculus = test: Toxicity in C57BL/6 mouse allografted with mouse LLC cells assessed as change in body weight at 2.5 to 10 mg/kg, ip administered for 14 days measured during compound dosing; format: organism-based; set-up: dose 2.5-10 mg/kg, route intraperitoneal; conditions: in vivo, 336 h
Outline: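 LLC-bearing female C57BL/6 mice (18–22 g; 3 × 10^6 cells s.c., right flank) were randomized into groups of 10 and dosed i.p. daily for 14 days, with a saline control. Body weight was recorded every day from the first treatment.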

A549 [21] = test: Induction of apoptosis in human A549 cells assessed as early apoptotic cells at 0.01 uM after 24 hrs by Annexin V and propidium iodide staining-based flow cytometric analysis (reference value: 8.2%); format: functional
A549 [22] = test: Induction of apoptosis in human A549 cells assessed as viable cells at 0.01 uM after 24 hrs by Annexin V and propidium iodide staining-based flow cytometric analysis (reference value: 83%); format: functional; conditions: A549, 24 h, read-out: Activity
A549 [23] = test: Induction of apoptosis in human A549 cells assessed as viable cells at 1 uM after 24 hrs by Annexin V and propidium iodide staining-based flow cytometric analysis (reference value: 83%); format: functional; conditions: A549, 24 h, read-out: Activity
A549 [24] = test: Induction of apoptosis in human A549 cells assessed as late apoptotic cells at 0.01 uM after 24 hrs by Annexin V and propidium iodide staining-based flow cytometric analysis (reference value: 7.4%); format: functional
A549 [25] = test: Induction of apoptosis in human A549 cells assessed as dead cells at 1 uM after 24 hrs by Annexin V and propidium iodide staining-based flow cytometric analysis (reference value: 1.4%); format: functional
A549 [26] = test: Induction of apoptosis in human A549 cells assessed as dead cells at 0.01 uM after 24 hrs by Annexin V and propidium iodide staining-based flow cytometric analysis (reference value: 1.4%); format: functional
A549 [27] = test: Induction of apoptosis in human A549 cells assessed as late apoptotic cells at 1 uM after 24 hrs by Annexin V and propidium iodide staining-based flow cytometric analysis (reference value: 7.4%); format: functional

SMILES: COc1cc2ccc(=O)oc2cc1OC(=O)/C=C/c1ccc(Cl)cc1
- inhibition of growth at 10 µM (MDA-MB-231 [1]): 20.3%
- inhibition of growth at 10 µM (HeLa): 22.4%
- inhibition of growth at 10 µM [2]: 21.1%
- inhibition of growth at 10 µM (A549 [3]): 2.73%
- inhibition of growth at 10 µM (MCF7): 22.8%

SMILES: COc1cc2cc(NC(=O)/C=C/c3ccc(F)cc3)c(=O)oc2cc1O
- IC50 (A549 [4]): 612 nM
- inhibition of growth at 10 µM (MDA-MB-231 [1]): 69.2%
- inhibition of growth at 10 µM (HeLa): 67.1%
- inhibition of growth at 10 µM [2]: 54.2%
- IC50 (MDA-MB-231 [5]): 2350 nM
- IC50 [6]: 5540 nM
- inhibition of growth at 10 µM (A549 [3]): 85.6%
- inhibition of growth at 10 µM (MCF7): 58.4%

SMILES: COc1cc(/C=C/C(=O)Oc2cc3oc(=O)ccc3cc2OC)ccc1OCc1ccccc1
- inhibition of growth at 10 µM (MDA-MB-231 [1]): 1.39%
- inhibition of growth at 10 µM (HeLa): 2.36%
- inhibition of growth at 10 µM [2]: 4.36%
- inhibition of growth at 10 µM (A549 [3]): 10.4%
- inhibition of growth at 10 µM (MCF7): 9.91%

SMILES: COc1cc2cc(NC(=O)/C=C/c3ccc(Cl)cc3)c(=O)oc2cc1O
- Activity (A549 [7]): 2.4%
- Activity (A549 [8]): 19.6%
- Activity (A549 [9]): Active
- inhibition in vivo at 5 mg/kg [10]: 33.6%
- Activity (A549 [11]): 8.3%
- inhibition in vivo at 2.5 mg/kg [12]: 18.1%
- Activity (A549 [13]): 24.3%
- TGI [14]: Dose-dependent effect
- Activity (A549 [15]): 3.6%
- inhibition in vivo at 10 mg/kg [16]: 49.5%
- IC50 (A549 [4]): 249 nM
- inhibition of growth at 10 µM (MDA-MB-231 [1]): 70.8%
- viability at 0.1 µM (A549 [17]): 85.7%
- Activity (A549 [18]): inactive
- inhibition of growth at 10 µM (HeLa): 86.2%
- Activity (A549 [19]): 19.3%
- Activity (A549 [20]): 9.2%
- Activity (Mus musculus): Non-toxic
- Activity (A549 [21]): 5.7%
- inhibition of growth at 10 µM [2]: 64.3%
- IC50 (MDA-MB-231 [5]): 231 nM
- IC50 [6]: 684 nM
- viability at 0.01 µM (A549 [22]): 86.4%
- viability at 1 µM (A549 [23]): 66.5%
- inhibition of growth at 10 µM (A549 [3]): 87.9%
- Activity (A549 [24]): 3.7%
- Activity (A549 [25]): 1.8%
- Activity (A549 [26]): 4.3%
- Activity (A549 [27]): 7.3%
- inhibition of growth at 10 µM (MCF7): 70.1%

SMILES: COc1cc(CCC(=O)Oc2cc3oc(=O)ccc3cc2OC)ccc1O
- inhibition of growth at 10 µM (MDA-MB-231 [1]): 9.73%
- inhibition of growth at 10 µM (HeLa): 15.4%
- inhibition of growth at 10 µM [2]: 16.1%
- inhibition of growth at 10 µM (A549 [3]): 6.16%
- inhibition of growth at 10 µM (MCF7): 8.55%
